Consider three compounds from ChEMBL document CHEMBL1777776, “Identification of 2-mercaptohexanoic acids as dual inhibitors of 5-lipoxygenase and microsomal prostaglandin E₂ synthase-1” (Bioorg Med Chem, 2011).

The source made the active and inactive calls. The rule behind the calls is not given here.

The target in data set [1] is T1, Prostaglandin G/H synthase 2 (Homo sapiens) (UniProt P35354).
T1 sequence (whole entry): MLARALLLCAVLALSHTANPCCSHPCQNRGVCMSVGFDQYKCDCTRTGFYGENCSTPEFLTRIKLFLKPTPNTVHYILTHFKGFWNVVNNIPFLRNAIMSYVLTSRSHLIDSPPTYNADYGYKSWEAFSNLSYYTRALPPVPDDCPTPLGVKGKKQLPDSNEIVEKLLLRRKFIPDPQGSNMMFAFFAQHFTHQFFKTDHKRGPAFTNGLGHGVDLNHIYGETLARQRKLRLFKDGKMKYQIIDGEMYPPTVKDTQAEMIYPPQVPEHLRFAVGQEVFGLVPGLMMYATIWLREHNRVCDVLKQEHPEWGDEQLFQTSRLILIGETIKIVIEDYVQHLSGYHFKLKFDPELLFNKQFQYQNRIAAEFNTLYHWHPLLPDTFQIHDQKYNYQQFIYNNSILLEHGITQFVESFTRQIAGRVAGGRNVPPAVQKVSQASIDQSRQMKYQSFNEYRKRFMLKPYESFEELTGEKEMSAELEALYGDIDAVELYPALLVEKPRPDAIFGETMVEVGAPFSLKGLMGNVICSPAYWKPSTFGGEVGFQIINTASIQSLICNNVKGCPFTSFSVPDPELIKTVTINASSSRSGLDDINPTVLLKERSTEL
Briefly: Inhibition of human recombinant COX2 assessed as residual activity at 10 uM after 5 mins. The essentials: (§1)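 Ovine COX-1 (50 units) or human recombinant COX-2 (20 units) in 1 ml 100 mM Tris pH 8 with 5 mM glutathione, 5 µM haemoglobin and 100 µM EDTA. Preincubated with 10 µM compound 5 min at 4 °C, warmed 60 s at 37 °C. Started with AA (5 µM for COX-1, 2 µM for COX-2), run 5 min at 37 °C. 12-HHT extracted and analysed by HPLC. n = 3.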

The next data set concerns A549. Briefly: Cytotoxicity against human A549 cells assessed as cell viability at 10 uM after 16 hrs by MTT assay. It is filed as cell-based. The settings on record: a549, 5 h, in the assay text read “5 hrs” for “16 hrs”. The essentials: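 A549 cells plated at 4 × 10⁴ cells per well, incubated 16 h at 37 °C, 5% CO₂, then exposed to 10 µM compound or DMSO (≤0.3% final) for 5 h. MTT added for 4 h, formazan solubilized with SDS in 20 mM HCl, absorbance at 595 nm read relative to vehicle-treated cells.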

Data set [2] concerns the target T2, Polyunsaturated fatty acid 5-lipoxygenase (Homo sapiens, UniProt P09917).
T2 sequence (P09917 whole entry): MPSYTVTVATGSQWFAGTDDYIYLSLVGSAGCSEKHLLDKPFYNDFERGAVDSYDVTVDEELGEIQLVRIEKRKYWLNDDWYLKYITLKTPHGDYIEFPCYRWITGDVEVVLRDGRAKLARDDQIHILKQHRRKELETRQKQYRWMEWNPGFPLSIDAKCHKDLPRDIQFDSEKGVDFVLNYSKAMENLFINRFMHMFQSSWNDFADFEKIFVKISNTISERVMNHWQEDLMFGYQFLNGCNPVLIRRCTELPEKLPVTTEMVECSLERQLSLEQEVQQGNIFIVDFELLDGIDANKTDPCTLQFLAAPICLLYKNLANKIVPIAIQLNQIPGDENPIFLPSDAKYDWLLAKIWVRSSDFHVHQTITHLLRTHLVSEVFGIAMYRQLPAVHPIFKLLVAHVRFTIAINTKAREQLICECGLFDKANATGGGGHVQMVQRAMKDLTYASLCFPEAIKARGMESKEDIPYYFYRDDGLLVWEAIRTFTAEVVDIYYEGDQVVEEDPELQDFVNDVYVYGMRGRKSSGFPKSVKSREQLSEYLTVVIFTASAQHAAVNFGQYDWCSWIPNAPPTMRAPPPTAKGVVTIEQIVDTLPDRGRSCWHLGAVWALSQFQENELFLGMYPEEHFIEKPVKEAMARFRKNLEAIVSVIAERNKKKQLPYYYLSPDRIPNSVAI
Briefly: Inhibition of 5-lipoxygenase in A23187-stimulated human PMNL assessed as enzyme product formation preincubated 15 mins by RP-HPLC analysis in presence of exogenous arachidonic acid. The essentials: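 Freshly isolated human PMNL (5 × 10⁶/ml PGC buffer: PBS pH 7.4, 1 mg/ml glucose, 1 mM CaCl₂) preincubated with compound 15 min at 37 °C. Stimulated with 2.5 µM A23187 plus exogenous AA for 10 min at 37 °C. Stopped with methanol, PGB₁ added as internal standard, lipoxygenase products analysed by HPLC. Mean of n = 3–5.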

Data set [3] has as its target T3, Prostaglandin G/H synthase 1 (Ovis aries) (UniProt P05979).
T3 sequence (whole entry): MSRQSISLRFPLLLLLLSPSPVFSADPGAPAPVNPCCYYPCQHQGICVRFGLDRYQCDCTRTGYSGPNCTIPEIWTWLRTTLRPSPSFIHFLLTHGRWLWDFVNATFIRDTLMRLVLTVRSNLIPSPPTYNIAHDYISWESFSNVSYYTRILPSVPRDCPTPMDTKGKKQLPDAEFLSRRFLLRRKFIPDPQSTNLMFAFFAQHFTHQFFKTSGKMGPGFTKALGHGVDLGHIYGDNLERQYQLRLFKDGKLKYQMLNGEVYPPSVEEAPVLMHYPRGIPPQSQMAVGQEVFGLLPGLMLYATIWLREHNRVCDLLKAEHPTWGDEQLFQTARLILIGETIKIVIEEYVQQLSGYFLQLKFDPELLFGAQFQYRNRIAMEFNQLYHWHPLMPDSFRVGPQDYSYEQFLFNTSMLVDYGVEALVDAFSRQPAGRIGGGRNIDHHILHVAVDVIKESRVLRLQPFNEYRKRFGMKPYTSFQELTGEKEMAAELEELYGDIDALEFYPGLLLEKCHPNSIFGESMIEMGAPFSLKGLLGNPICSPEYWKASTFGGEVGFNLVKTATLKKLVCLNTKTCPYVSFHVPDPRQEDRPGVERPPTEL
Briefly: Inhibition of ovine COX1 assessed as residual activity at 10 uM after 5 mins. The essentials:
as §1

Data set [4] concerns the target T2, Polyunsaturated fatty acid 5-lipoxygenase. Briefly: Inhibition of human recombinant 5-lipoxygenase expressed in Escherichia coli BL21 assessed as enzyme product formation using arachidonic acid as substrate after 10 mins by RP-HPLC analysis. The essentials:
(§2)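 Human 5-LO expressed in E. coli BL21 (pT3-5LO), affinity-purified and used at once. 0.5 µg enzyme in 1 ml PBS/EDTA with 1 mM ATP preincubated with compound 5–10 min at 4 °C, then warmed 30 s at 37 °C. Reaction started with 2 mM CaCl₂ and AA (routinely 20 µM), with or without 1 µM 13(S)-HpODE. Run 10 min at 37 °C, stopped with ice-cold methanol, products analysed by HPLC. Washout: 10-fold dilution (10 to 1 µM).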

The target in another data set is T4, Prostaglandin E synthase (Homo sapiens, UniProt O14684).
T4 sequence (O14684 whole entry): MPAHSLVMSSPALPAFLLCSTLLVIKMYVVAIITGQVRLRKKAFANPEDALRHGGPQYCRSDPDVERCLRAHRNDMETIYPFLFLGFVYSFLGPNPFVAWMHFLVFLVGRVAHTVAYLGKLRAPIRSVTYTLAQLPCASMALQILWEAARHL
Kind of data set: Inhibition of mPGES-1 in human IL-1beta-stimulated A549 cell microsomes assessed as reduction of PGE2 formation from PGH2 after 15 mins. Also noted: species or system Microsome. The essentials:
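Microsomes from A549 cells stimulated 72 h with IL-1β (1 ng/ml), diluted to 50 µg/ml in 0.1 M potassium phosphate pH 7.4 with 2.5 mM glutathione. Preincubated with compound (1% DMSO final) 15 min at 4 °C. Reaction started with 20 µM PGH₂, run 1 min at 4 °C, stopped with FeCl₂/citric acid containing 11β-PGE₂; PGE₂ quantified. Mean of n = 3–5.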

For data set [5], the target named is T5, Polyunsaturated fatty acid 5-lipoxygenase (Homo sapiens) (UniProt P09917).
T5 sequence (whole entry): T2 sequence (P09917 whole entry)
Kind of data set: Inhibition of human recombinant 5-lipoxygenase expressed in Escherichia coli BL21 assessed as enzyme product formation using arachidonic acid as substrate at 1 uM after 10 mins by RP-HPLC analysis. The essentials:
as §2

Take `CCCCC(Sc1ccc(OCCCOc2ccc(Cl)c(C(F)(F)F)c2)cc1)C(=O)O` (stereo not drawn): the inhibition entry in data set [1] is “inactive”. For the same compound, the Activity result in the data set on A549 is “Non-toxic”; in data set [3], 71.3%. Moreover, the figures for the IC50 (in data set [2]; in data set [4]; on Prostaglandin E synthase) were 1500 nM, 2 µM and 1700 nM, respectively.

For `CC(C)c1ccc2c(c1)c(SC(C)(C)C)c(CC(C)(C)C(=O)O)n2Cc1ccc(Cl)cc1`, the inhibition result in data set [5] was “inactive”.

For the compound `CCCCC(Sc1ccc(OCCCOc2cccc3c2CCCC3)cc1)C(=O)O` (stereo not drawn), the inhibition entry in data set [1] and in data set [3] was “inactive” in each case. In addition, the Activity result in the data set on A549 is on record as “Non-toxic”. Further, the IC50 was 1400 nM in data set [2], 4.5 µM in data set [4] and 2200 nM at Prostaglandin E synthase.
